High-throughput results as filed in PubChem.
Compounds with a hit are over-represented: about 2.1% of the library has one in this group of screens.
TRPML3 ag – human mucolipin-3 channel agonism | Q8TDD5 | HEK293 TRPML3-YFP, Fluo-8 calcium fluorescence; 100% = the carbachol control signal | activation, % at 3 µM | actives 0.29% (n = 220,000);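 active means activation above its plate's cutoff, the mean activation of the plate's test wells plus 3 SD, cut at about 12% in these data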
Target sequence (Q8TDD5 whole entry, looked up): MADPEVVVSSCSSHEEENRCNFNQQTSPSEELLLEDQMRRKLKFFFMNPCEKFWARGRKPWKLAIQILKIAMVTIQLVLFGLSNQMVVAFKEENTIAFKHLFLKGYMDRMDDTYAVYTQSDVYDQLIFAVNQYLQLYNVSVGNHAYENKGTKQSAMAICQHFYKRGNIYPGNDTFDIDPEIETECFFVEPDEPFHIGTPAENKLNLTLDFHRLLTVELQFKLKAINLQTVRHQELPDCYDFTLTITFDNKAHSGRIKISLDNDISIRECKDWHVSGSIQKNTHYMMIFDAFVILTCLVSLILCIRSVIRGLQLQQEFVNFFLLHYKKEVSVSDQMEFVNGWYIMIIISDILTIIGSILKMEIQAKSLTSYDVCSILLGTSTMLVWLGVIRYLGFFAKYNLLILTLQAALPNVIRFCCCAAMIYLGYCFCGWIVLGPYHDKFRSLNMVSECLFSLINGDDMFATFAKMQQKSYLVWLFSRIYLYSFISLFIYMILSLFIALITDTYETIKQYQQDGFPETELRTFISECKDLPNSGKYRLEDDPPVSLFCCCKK
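system = HEK293 cells stably carrying human TRPML3-YFP | doses = one concentration, 3 µM nominal, 0.3% DMSO | timing = dye loading 1 h 37 °C then 30 min ambient, 125 s read | detection = Fluo-8 calcium dye fluorescence, ex 470-495, em 515-575 nm | benchmarks = high control carbachol 87 µM, low control DMSO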
VIM-2 inh – blocks Pseudomonas aeruginosa VIM-2 metallo-beta-lactamase. actives 0.89% (n = 290,000). purified VIM-2, nitrocefin hydrolysis, epi-absorbance fluorescence. inhibition, % at 5.6 µM;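 active means inhibition above the mean of all tested compounds plus 3 SD, cutoff set per screening run, cut at about 7.5% in these data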;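 further: red hydrolysis product quenches plate fluorescence so inhibitors raise well fluorescence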
CRFBP-R2 block – blocks CRF-induced signaling of the CRF-BP/CRF-R2 complex; HEK293 CRF-R2/CRF-BP, CRF-induced calcium fluorescence; inhibition, % at 11.8 µM; actives 0.59% (n = 350,000); AID 588475;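 active means inhibition of the ligand-induced calcium signal above about 50% at the single tested concentration, limit read from the data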
CRFR2-BP ag – CRF-BP/CRF-R2 complex agonism; HEK293 CRF-R2/CRF-BP, calcium dye fluorescence (FLIPR); percent of saturating CRF peptide response; actives 0.46% (n = 350,000); AID 588473; activation, % at 13.2 µM;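 active means activation of at least 50%, plus an integration ratio under a set limit after plate pattern correction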
TRPN1 ag – activates the zebrafish TRPN1 channel | HEK293 zebrafish TRPN1-YFP, Fluo-8 calcium fluorescence; 100% = response to 87 µM carbachol | AID 1424 | actives 0.18% (n = 220,000) | activation, % at 3 µM;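 active means activation above its plate's cutoff, the mean activation of test wells on that plate plus 3 SD, cut at about 19% in these data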
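Material: zebrafish TRPN1-YFP in HEK293 cells; Doses: single test compound dose, 3 µM nominal, 0.3% DMSO; Timing: dye loading 1 h at 37 °C, then 30 min room temperature; Technique: intracellular calcium fluorescence with Fluo-8; Benchmarks: high carbachol 87 µM, low DMSO alone.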
IMP-1 inh – blocks Pseudomonas aeruginosa IMP-1 metallo-beta-lactamase; purified IMP-1, nitrocefin hydrolysis, epi-absorbance fluorescence; inhibition, % at 5.6 µM; actives 0.45% (n = 290,000); AID 1556;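 active means inhibition above the mean plus 3 SD of all compounds in the same screening run, cut at about 4.5% in these data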
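System: Purified IMP-1 | Read-out basis: Percent enzyme inhibition | Controls: IMP-1 with DMSO as 0%, enzyme-free DMSO as 100% | Replicates: One well per compound | Doses: 5.6 µM nominal single concentration | Detection: Epi-absorbance fluorescence, 480 nm excitation, 530 nm emission | Incubation: 25 °C, 15 min preincubation, 25 min reaction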
VIM-2 confirm – VIM-2 inhibition, confirmation assay | actives 73% (n = 200) | purified VIM-2 enzyme, nitrocefin absorbance | shares compounds with IMP-1 inh | inhibition, % at 5.6 µM | AID 1860; in the data active means inhibition above about 8%
TEM-1 counter – blocks E. coli TEM-1 beta-lactamase, VIM-2 IMP-1 counter-screen | shares compounds with IMP-1 inh | nitrocefin absorbance inhibition | inhibition, % at 5.6 µM | actives 50% (n = 200); in the data active means inhibition above about 0.66%
IMP-1 confirm – confirmation of P. aeruginosa IMP-1 metallo-beta-lactamase inhibitors | shares compounds with IMP-1 inh | purified IMP-1 enzyme, absorbance substrate hydrolysis | inhibition, % at 5.6 µM | actives 60% (n = 200); in the data active means inhibition above about 4.9%
Each line names hits and unclear results; the compound was inactive in the other large screens (follow-up assays come after a bar, where shown).

CC(=O)N(c1cccc(C)c1)C1SC(=O)N(c2ccccc2)C1=O (stereo not drawn)	VIM-2 inh 8.3, IMP-1 inh 12 | VIM-2 confirm 9.0 | TEM-1 counter inactive | IMP-1 confirm 18
N#CC1=C(N)S[C@H](C(=O)C23CC4CC(CC(C4)C2)C3)[C@H]1c1ccncc1	VIM-2 inh 22, IMP-1 inh 55 | VIM-2 confirm inactive | TEM-1 counter inactive | IMP-1 confirm 5.8
CCCc1cnc(N2CCN(C(=O)c3c(-c4ccccc4)noc3C)CC2)nc1	none
COc1cc(NC(=O)NS(=O)(=O)c2ccc(C)cc2)cc(OC)c1	none
Cc1cc2c(=O)n(C)c(SCC(=O)Nc3ccccc3C)nc2s1	none (no result: TRPML3 ag, VIM-2 inh, TRPN1 ag, IMP-1 inh)
CC[n+]1ccc(/C=C/c2c[nH]c3ccccc23)cc1	VIM-2 inh 8.2, CRFR2-BP ag 61, IMP-1 inh 5.6 (no result: TRPML3 ag, TRPN1 ag) | VIM-2 confirm 8.1 | TEM-1 counter 2.7 | IMP-1 confirm inactive
O=C(COc1ccc(Cl)cc1Cl)NCCCn1ccnc1	none
Cc1nn(C)c(C)c1N1C(=O)c2cccc3c(N)ccc(c23)C1=O	TRPML3 ag 93, VIM-2 inh 31, CRFR2-BP ag 330, TRPN1 ag 131, IMP-1 inh 35 | VIM-2 confirm 42 | TEM-1 counter 55 | IMP-1 confirm 38
CC(NC(=O)c1cccs1)C(S)c1ccccc1 (stereo not drawn)	VIM-2 inh 41, IMP-1 inh 22 (no result: TRPML3 ag, TRPN1 ag) | VIM-2 confirm 47 | TEM-1 counter inactive | IMP-1 confirm 48
O=C(O)c1ccc(-c2noc(-c3cccc(Cl)c3)n2)cc1	none (no result: TRPML3 ag, VIM-2 inh, TRPN1 ag, IMP-1 inh)
Cc1ccc(CNCc2cc(Cl)ccc2O)cc1	none (no result: TRPML3 ag, VIM-2 inh, TRPN1 ag, IMP-1 inh)
O=C(CSc1nnc(NC(=O)c2c(F)cccc2F)s1)NCc1ccc(F)cc1	none (no result: TRPML3 ag, VIM-2 inh, TRPN1 ag, IMP-1 inh)
COC(=O)c1ccc(C)c(NC(=O)CN(c2ccccc2)S(=O)(=O)N(C)C)c1	none
C/C(CC(=O)Nc1ccc2c(c1)OCCO2)=N\NC(=O)COc1ccc(C)cc1Br	none (no result: TRPML3 ag, TRPN1 ag)
O=C1/C(=C\c2cc(Cl)c(O)c(Cl)c2)SC(=S)N1Cc1ccccc1	VIM-2 inh 18, CRFR2-BP ag 187, IMP-1 inh 18 (no result: TRPML3 ag, TRPN1 ag) | VIM-2 confirm 18 | TEM-1 counter 54 | IMP-1 confirm 14
Cc1cc(/C=C2/C(=O)N(C)C(=S)N2C)c(C)n1C1CC1	none
CC(C)C(CCN1C(=O)c2ccccc2C1=O)c1ccco1 (stereo not drawn)	VIM-2 inh 15, IMP-1 inh 7.3 | VIM-2 confirm 33 | TEM-1 counter inactive | IMP-1 confirm 19
COc1ccc(S(=O)(=O)NCC2(N3CCOCC3)CCCCC2)cc1OC	none (no result: TRPML3 ag, VIM-2 inh, TRPN1 ag, IMP-1 inh)
CC(C)NC(=O)N(C)C[C@H]1Oc2c(NC(=O)C3CC3)cccc2C(=O)N([C@H](C)CO)C[C@@H]1C	none (no result: TRPML3 ag, VIM-2 inh, TRPN1 ag, IMP-1 inh)
CN1C(=O)/C(=C\c2ccc(N(C)C)cc2)OC1=S	VIM-2 inh 8.0, CRFR2-BP ag 211, IMP-1 inh 9.5 (no result: TRPML3 ag, TRPN1 ag) | VIM-2 confirm 8.3 | TEM-1 counter 18 | IMP-1 confirm 6.1
COc1ccc(-n2ncc3c(N4CCN(Cc5ccccc5)CC4)ncnc32)cc1	none
Cc1nn(-c2ccc(F)cc2)c(Cl)c1/C=C(\CC(=O)O)c1nc2ccccc2s1	VIM-2 inh 32, IMP-1 inh 7.9 | VIM-2 confirm 34 | TEM-1 counter inactive | IMP-1 confirm inactive
CCc1cc(=O)oc2cc(C)c(CN3CCCC3)c(O)c12	VIM-2 inh 15, IMP-1 inh 20 | VIM-2 confirm 18 | TEM-1 counter inactive | IMP-1 confirm 8.8
O=C(CC(SCc1ccco1)c1ccc(O)cc1)c1cccs1 (stereo not drawn)	IMP-1 inh 16 | VIM-2 confirm 9.2 | TEM-1 counter inactive | IMP-1 confirm inactive
CC(C)n1cc(/C=N/Nc2ccc(Cl)c(C(=O)O)c2)c2ccccc21	VIM-2 inh 10, IMP-1 inh 35 (no result: TRPML3 ag, CRFBP-R2 block, CRFR2-BP ag, TRPN1 ag) | VIM-2 confirm 8.0 | TEM-1 counter inactive | IMP-1 confirm 28
O=C1NC[C@H](Cc2ccc(O)cc2)N(CCc2cccc3ccccc23)C1=O	none (no result: TRPML3 ag, VIM-2 inh, TRPN1 ag, IMP-1 inh)
NS(=O)(=O)c1cccc(NC(=O)COC(=O)/C=C/c2nc3ccccc3s2)c1	none (no result: TRPML3 ag, VIM-2 inh, TRPN1 ag, IMP-1 inh)
Cc1cccc(C)c1NC(=O)COC(=O)c1c2c(nc3ccccc13)/C(=C\c1ccc3c(c1)OCO3)CCC2	TRPML3 ag 40, VIM-2 inh 20, CRFR2-BP ag 95, TRPN1 ag 135, IMP-1 inh 17 | VIM-2 confirm inactive | TEM-1 counter inactive | IMP-1 confirm inactive
O=C(NNC(=O)C12CC3CC(CC(C3)C1)C2)c1ccncc1	none (no result: TRPML3 ag, TRPN1 ag)
NC(=O)CN1CCN(Cc2ccc3c(c2)OCO3)CC1	none (no result: TRPML3 ag, TRPN1 ag)
C=CCn1c(=O)c2c(nc3n2CC(C)CN3Cc2ccccc2)n(C)c1=O (stereo not drawn)	none (no result: TRPML3 ag, TRPN1 ag)
O=C(CSc1nc2nc(-c3cccs3)cc(C(F)(F)F)c2c(=O)[nH]1)C(F)(F)F	VIM-2 inh 22, IMP-1 inh 4.9 (no result: TRPML3 ag, TRPN1 ag) | VIM-2 confirm 26 | TEM-1 counter inactive | IMP-1 confirm inactive
O=C1/C(=C/c2cccnc2)SC(=S)N1c1ccc(O)cc1	VIM-2 inh 9.2, IMP-1 inh 6.0 | VIM-2 confirm 11 | TEM-1 counter inactive | IMP-1 confirm inactive
C[n+]1cc(C(=O)N2CCCCC2)ccc1/C=C/c1c[nH]c2ccccc12	CRFR2-BP ag 79, IMP-1 inh 4.9 | VIM-2 confirm 14 | TEM-1 counter 0.5 | IMP-1 confirm 5.6
Cc1ccc2[nH]cc(/C=C/c3cc[n+](C)cc3)c2c1	VIM-2 inh 15, IMP-1 inh 5.7 (no result: TRPML3 ag, TRPN1 ag) | VIM-2 confirm 15 | TEM-1 counter 5.1 | IMP-1 confirm 5.9
CC1(C)NC(=O)N(CC(=O)OCC(=O)c2ccc(Br)s2)C1=O	none (no result: TRPML3 ag, VIM-2 inh, TRPN1 ag, IMP-1 inh)
CCOc1ccccc1NC(=O)CSc1nc2ccccc2c(=O)n1CC1CCCO1 (stereo not drawn)	none (no result: TRPML3 ag, TRPN1 ag)
COCCC(=O)Nc1ccc2c(c1)CN(C(=O)c1ccc(CSC)o1)CC2	none (no result: TRPML3 ag, TRPN1 ag)
COc1ccc(NC(=O)NS(=O)(=O)c2ccc(C)cc2)cn1	VIM-2 inh 16, IMP-1 inh 12 (no result: TRPML3 ag, TRPN1 ag) | VIM-2 confirm inactive | TEM-1 counter inactive | IMP-1 confirm inactive
CCN1C(=O)CC(NCc2ccc3c(c2)OCO3)C1=O (stereo not drawn)	none
